Assay [1] can be described thus: Displacement of [3H]NMS from mAChR in SD rat submandibulary gland by rapid filtration technique. The procedure, abridged: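 Membranes from male SD rat (220–240 g) submandibulary glands, homogenised in ice-cold 0.32 M sucrose/50 mM Tris pH 7.4, spun at 1000g then 20,000g, at 4 °C. Membranes (0.1 mg protein) incubated at 37 °C with [3H]NMS and increasing compound concentrations in Tris buffer. Filtered through glass fibre, washed three times. Run in duplicate. IC50 by curve fit, Ki by Cheng–Prusoff.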
A general note: Displacement assays read how much labelled ligand stays bound in the presence of the test substance.

For assay [2], the species on record is Cavia porcellus. As to the kind of experiment: (§1) Antagonist activity at guinea pig mAChR assessed as inhibition of carbachol-induced iris muscle contraction. The format is functional, tissue-based. In a few lines: (§2)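 pA2 values derived by Arunlakshana–Schild analysis of contraction responses; data as means SEM.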
The species named for assay [3] is Oryctolagus cuniculus. As to the kind of experiment: Mydriatic effect in rabbit assessed as change in pupil diameter under constant light at 0.02 M after 10 mins. The format is functional. In a few lines: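 Rabbits (2.5–3.0 kg, either sex), randomised into groups of five. 0.05 ml agent dropped into left eye, right eye as control reference. Left pupil diameter (mm) read under constant light before and 10 min after dosing. Significance by Student's t-test, P < 0.05.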

Assay [4] can be described thus: as §1. Format: functional, tissue-based, Cavia porcellus. The procedure, abridged:
as §2

The species named for assay [5] is Oryctolagus cuniculus. Put plainly: Myotic effect in rabbit assessed as change in pupil diameter under constant light at 0.02 M after 10 mins. Format: functional. The procedure, abridged: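 Twenty healthy rabbits (2.5–3.0 kg, either sex) were randomised into four groups of five. Left pupil diameter (mm) was read under constant light before and 10 min after 0.05 ml agent was dropped in; the right eye served as control reference. Significance by Student's t-test, P < 0.05.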

The nature of assay [6]: Agonist activity at guinea pig mAChR assessed as stimulation of carbachol-induced iris muscle contraction relative to carbachol. The format is functional. Conditions: Cavia porcellus.
Assay [7] can be described thus: (§3) Agonist activity at guinea pig mAChR assessed as stimulation of carbachol-induced iris muscle contraction. The format is functional, tissue-based, Cavia porcellus. The procedure, abridged:
(§4)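 Iris contraction assay: EC50 (agonist concentration giving half-maximal response) and log concentration–response slopes obtained by nonlinear sigmoidal dose–response logistic curve fitting. Data given as means SEM; significance by Student's t-test, P < 0.05.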

For assay [8], the species on record is Cavia porcellus. The assay is described as §3. The format is functional, tissue-based. In a few lines: as §4

The source made the active and inactive calls. The rule behind the calls is not given here.

As for `CC(=O)O[C@@H]1CC2C[C@H](OC(=O)c3ccc([N+](=O)[O-])cc3)CC1N2C` (some centres undefined), the Ki (commonly a dissociation constant, usually derived from enzyme kinetics or from competition with a known ligand) in assay [1] was found to be 450 µM. The result in the assay filed under Cavia porcellus [2] was inactive. Also, the Activity in the assay listed under Oryctolagus cuniculus [3] came out at 3.7%.
With `CC(=O)O[C@H]1CC2C[C@@H](OC(=O)c3ccc([N+](=O)[O-])cc3)CC1N2C` (some centres undefined), the Ki in assay [1] was 3.7 µM. In addition, in assay [4], the pA2 (commonly a measure of antagonist potency on a negative log scale) was 6.11. Moreover, in the assay filed under Oryctolagus cuniculus [3], the Activity is 35.1%.
In assay [1], `CC(=O)O[C@@H]1CC2C[C@H](OC(=O)c3ccc(Cl)cc3)CC1N2C` (some centres undefined) showed a Ki of 73 µM. For the same compound, the outcome in the assay filed under Cavia porcellus [2] was inactive. Also, the Activity in the assay listed under Oryctolagus cuniculus [3] came out at 3%.
Regarding `CC(=O)O[C@H]1CC2C[C@@H](OC(=O)c3ccc(Cl)cc3)CC1N2C` (some centres undefined), in assay [1], the Ki is 9 µM. Also, the Activity in the assay listed under Oryctolagus cuniculus [3] is on record as 32.2%.
Regarding `CC(=O)O[C@@H]1CC2C[C@H](OS(=O)(=O)c3ccccc3)CC1N2C` (some centres undefined), the Activity in the assay listed under Oryctolagus cuniculus [5] came out at 4.7%.
`C[N+](C)(C)CCOC(N)=O.[Cl-]` [CARBACHOL]: the Emax (as a rule, the maximal effect, on the per cent scale that the assay sets) in assay [6] was found to be 100%. In assay [7], the pEC50 (usually −log10 of the EC50, conventionally taken in molar units) stood at 6.57.
In the case of `CC(=O)O[C@H]1CC2C[C@@H](OS(=O)(=O)c3ccccc3)CC1N2C` (some centres undefined), the inhibition constant (Ki) in assay [1] came out at 0.04 µM. In assay [6], the maximal response (Emax) was 87.1%. Besides, in assay [7], the pEC50 was 6.06. Also, the Activity result was “Dose-dependent effect” in the assay listed under Cavia porcellus [8] and 44% in the assay filed under Oryctolagus cuniculus [5].
